Reference: ChEMBL document CHEMBL3580618, “New trisubstituted 1,2,4-triazoles as ghrelin receptor antagonists” (Bioorg Med Chem Lett, 2015)

Experiments:
[1] = biological target: T1, Growth hormone secretagogue receptor type 1 (Homo sapiens, UniProt Q92847); assay: Antagonist activity at GHSR1a (unknown origin) assessed as inhibition of ghrelin-induced intracellular calcium mobilization; format: functional, cell-based
Summary of the method: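 GHS-R1a-expressing cells; [Ca2+]i mobilization read. Compounds failing to raise calcium above 10% of maximal response (100% = 10^-7 M ghrelin) at 10^-5 M were treated as antagonists. […] One experiment, mean points from quadruplicate measurements.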

[2] = Retention time of the compound by HPLC analysis; format: physicochemical
[3] = biological target: T1, Growth hormone secretagogue receptor type 1; assay: Displacement of 125I-[His9]-ghrelin from human GHSR1a expressed in LLC-PK1 cells by competitive binding assay; format: cell-based
[4] = Retention time of the compound by LC-MS analysis; format: physicochemical
[5] = biological target: T1, Growth hormone secretagogue receptor type 1; assay: Antagonist activity at human GSHR1a expressed in mouse LTK cells assessed as inhibition of ghrelin-induced reporter gene expression after 6 hrs by CRE/luciferase reporter gene assay; format: functional, cell-based
Summary of the method: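 Mouse LTK cells stably expressing human GHS-R1a with luciferase reporter under CRE elements and CMV minimal promoter. Cells incubated 6 h with 1 µM rolipram, test compound at various concentrations and saturating ghrelin. Cells then lysed and bioluminescence read. % inhibition: ghrelin-treated cells = 0%, untreated cells = 100%. Quadruplicate points. IC50 from one experiment for weaker compounds, mean of at least two experiments for nanomolar ones.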

T1 sequence (Q92847 whole entry): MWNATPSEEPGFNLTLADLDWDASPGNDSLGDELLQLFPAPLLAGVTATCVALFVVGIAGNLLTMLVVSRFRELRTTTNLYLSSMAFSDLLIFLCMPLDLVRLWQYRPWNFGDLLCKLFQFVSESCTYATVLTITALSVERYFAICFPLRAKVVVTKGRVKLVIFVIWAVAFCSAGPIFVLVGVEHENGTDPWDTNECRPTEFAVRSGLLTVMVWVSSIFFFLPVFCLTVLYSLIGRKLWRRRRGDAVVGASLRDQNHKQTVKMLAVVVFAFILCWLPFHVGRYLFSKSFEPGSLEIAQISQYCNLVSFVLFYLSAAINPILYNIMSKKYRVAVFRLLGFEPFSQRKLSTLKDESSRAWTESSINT

SMILES	IC50 [1] [nM]	Retention_time [2] [min]	IC50 [3] [nM]	Retention_time [4] [min]	IC50 [5] [nM]
COc1ccc(Cn2c(CCc3ccccc3)nnc2[C@@H](Cc2c[nH]c3ccccc23)NC(=O)c2nccc3ccccc23)cc1	82	1.93	150	1.85	73
COc1ccc(Cn2c(CCc3ccccc3)nnc2[C@H](N)Cc2c[nH]c3ccccc23)cc1			> 1000		
COc1ccc(Cn2c(CCc3ccccc3)nnc2[C@@H](Cc2c[nH]c3ccccc23)NC(=O)c2ccncc2)cc1			220		828
COc1ccc(Cn2c(CCc3ccccc3)nnc2[C@@H](Cc2c[nH]c3ccccc23)NC(=O)c2cccnc2)cc1	337	1.61	122	1.57	411
COc1ccc(Cn2c(CCc3ccccc3)nnc2[C@@H](Cc2c[nH]c3ccccc23)NC(=O)c2cncc(Br)c2)cc1	88	1.85	84	1.85	222
COc1ccc(Cn2c(CCc3ccccc3)nnc2[C@@H](Cc2c[nH]c3ccccc23)NC(=O)c2cccnc2Br)cc1	510	1.76	250	1.66	193
COc1ccc(Cn2c(CCc3ccccc3)nnc2[C@@H](Cc2c[nH]c3ccccc23)NC(=O)c2ccc(Cl)nc2)cc1	1010	1.8	130	1.52	771
COc1ccc(Cn2c(CCc3ccccc3)nnc2[C@@H](Cc2c[nH]c3ccccc23)NC(=O)c2cccnc2N)cc1	671	1.58	380	1.35	427
COc1ccc(Cn2c(CCc3ccccc3)nnc2[C@@H](Cc2c[nH]c3ccccc23)NC(=O)c2ncccc2F)cc1	7	1.73	3	1.67	8.8
COc1ccc(Cn2c(CCc3ccccc3)nnc2[C@@H](Cc2c[nH]c3ccccc23)NC(=O)c2ncc(F)cc2F)cc1	4.6	1.82	4	1.65	2.8
COc1ccc(Cn2c(CCc3ccccc3)nnc2[C@@H](Cc2c[nH]c3ccccc23)NC(=O)c2cccc[n+]2[O-])cc1	112	1.73	42	1.59	79
COc1ccc(Cn2c(CCc3ccccc3)nnc2[C@@H](Cc2c[nH]c3ccccc23)NC(=O)c2ccc(N3CCCC3)cn2)cc1	2110	1.76	65	1.8	1210
COc1ccc(Cn2c(CCc3ccccc3)nnc2[C@@H](Cc2c[nH]c3ccccc23)NC(=O)c2ncccc2C(=O)c2ccccc2)cc1	230	1.88	240	1.83	313
COc1ccc(Cn2c(CCc3ccccc3)nnc2[C@@H](Cc2c[nH]c3ccccc23)NC(=O)c2cc3ccccc3cn2)cc1	404	1.9	100	1.87	126

More lines, now with the values ahead:

IC50 [1] [nM]	Retention_time [2] [min]	IC50 [3] [nM]	Retention_time [4] [min]	IC50 [5] [nM]	SMILES
4.5				6	COc1ccc(Cn2c(CCc3ccccc3)nnc2[C@@H](Cc2c[nH]c3ccccc23)NC(=O)c2ccccn2)cc1
2.1	1.84	2	1.67	2.1	COc1ccc(Cn2c(CCc3ccccc3)nnc2[C@@H](Cc2c[nH]c3ccccc23)NC(=O)c2cccc(F)n2)cc1
5.4	1.82	3.4	1.74	7.5	COc1ccc(Cn2c(CCc3ccccc3)nnc2[C@@H](Cc2c[nH]c3ccccc23)NC(=O)c2cccc(C)n2)cc1
7.8	1.86	2	1.76	9	COc1ccc(Cn2c(CCc3ccccc3)nnc2[C@@H](Cc2c[nH]c3ccccc23)NC(=O)c2cccc(OC)n2)cc1
25	1.55	6	1.5	21	COc1ccc(Cn2c(CCc3ccccc3)nnc2[C@@H](Cc2c[nH]c3ccccc23)NC(=O)c2cccc(N)n2)cc1
165	1.86	240	1.82	108	COc1ccc(Cn2c(CCc3ccccc3)nnc2[C@@H](Cc2c[nH]c3ccccc23)NC(=O)c2ncccc2O)cc1
